Reference: ChEMBL document CHEMBL4007470, “Discovery of a 2'-fluoro-2'-C-methyl C-nucleotide HCV polymerase inhibitor and a phosphoramidate prodrug with favorable properties” (Bioorg Med Chem Lett, 2017)

What was measured:
[1] = system: Plasma; test: Half life in human plasma at 2 uM by LC-MS/MS analysis; format: ADME, cell-free; conditions: 2 µM
Method in brief: (§1)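 Compound at 2 μM incubated in plasma at 37 °C for up to 4 h. Aliquots quenched with 9 volumes of acetonitrile containing internal standard, then centrifuged. Supernatant analysed by LC-MS/MS.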

[2] = system: Hepatitis C virus; test: Antiviral activity against HCV genotype 4a infected in human HuH7 cells by luciferase reporter gene assay; format: functional, cell-based, Hepacivirus hominis
[3] = Permeability of the compound from basolateral to apical side in human Caco2 cells at 10 uM; format: ADME, cell-based, Caco-2; conditions: caco-2, 10 µM, 10 µM
Method in brief: (§2)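 Caco-2 permeability at 10 μM compound, measured in apical-to-basolateral and basolateral-to-apical directions.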

[4] = system: Hepatitis C virus; test: Antiviral activity against HCV genotype 1a infected in human HuH7 cells by luciferase reporter gene assay; format: functional, cell-based, Hepacivirus hominis, subtype 1a
[5] = Hepatic extraction in hamster liver S9 fractions at 2 uM by LC-MS/MS analysis; format: ADME; conditions: cricetinae, s9, 2 µM; 2 µM
Method in brief: (§3)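 Compound at 2 μM incubated with S9 fractions at 37 °C for 90 min with NADPH and UDPGA. Quenched with aqueous acetonitrile/methanol containing internal standard and analysed by LC-MS/MS. Half-life from an exponential fit assuming first-order kinetics. Hepatic extraction predicted from half-life using the well-stirred model.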

[6] = Permeability of the compound from apical to basolateral side in human Caco2 cells at 10 uM; format: ADME, cell-based, Caco-2; conditions: caco-2, 10 µM, 10 µM; method in brief: as §2
[7] = system: Rhesus monkey; test: Toxicity in monkey at 30 mg/kg/day for 28 days; format: organism-based, Macaca mulatta; conditions: in vivo, 672 h
[8] = system: Rattus norvegicus; test: Toxicity in rat at 1000 mg/kg/day for 28 days; format: organism-based; conditions: in vivo, 672 h
[9] = system: Hepatitis C virus; test: Antiviral activity against HCV genotype 1b infected in human HuH7 cells by luciferase reporter gene assay; format: functional, cell-based, Hepacivirus hominis
Method in brief: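 Luciferase-reporter genotype 1b subgenomic replicon in Huh-7 cells; EC50 is concentration giving 50% inhibition. Values are averages of at least three repeats.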

[10] = organism: Rattus norvegicus; test: Toxicity in rat assessed as vacuolization in brain treated for 28 days by histopathology; conditions: in vivo, 672 h
[11] = system: Liver; test: Hepatic extraction in human liver S9 fractions at 2 uM by LC-MS/MS analysis; format: ADME; conditions: s9, 2 µM, 2 µM; method in brief: as §3
[12] = Half life in hamster plasma at 2 uM by LC-MS/MS analysis; format: ADME, cell-free; conditions: cricetinae, 2 µM; method in brief: as §1
[13] = Half life in hamster intestinal S9 fractions at 2 uM by LC-MS/MS analysis; format: ADME, Intestine; conditions: cricetinae, s9, 2 µM; 2 µM

## CC(C)OC(=O)C1(NP(=O)(OC[C@H]2O[C@@H](c3cnc4c(N)ncnn34)[C@](C)(F)[C@@H]2O)Oc2ccccc2)CCC1 (stereo in doubt; 53)
[1]
  t1/2: 9.1 h
[2]
  EC50: 440 nM
[3]
  permeability: 9.3 ×10⁻⁶ cm/s
[4]
  EC50: 800 nM
[5]
  ERH: 90%
[6]
  permeability: 1.7 ×10⁻⁶ cm/s
[7]
  Activity: Non-Toxic
[8]
  Activity: Non-Toxic
[9]
  EC50: 3000 nM
[10]
  Activity: Dose-dependent effect
[11]
  ERH: 76%
[12]
  t1/2: 3.63 h
[13]
  t1/2: 1.65 h
